From the EternaBench riboswitch data

System: MS2 coat protein
Assay: apparent Kd, MS2 coat protein; higher = weaker binding; RNA-MaP array
Outline: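 Sequenced DNA templates on an Illumina sequencing chip were transcribed into the designed RNAs. These were incubated at room temperature in Tris-HCl pH 7.5 buffer containing KCl, MgCl2, BSA, DTT, tRNA and Tween20 with fluorescently labeled MS2 coat protein at 1.5 nM to 3 μM, with or without input ligand. Apparent Kd is the median of binding-curve fits per cluster, and designs with fewer than 10 clusters measured were excluded.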

[1] = designed as: OFF switch for flavin mononucleotide, no ligand
[2] = ligand present: flavin mononucleotide, designed as: OFF switch for flavin mononucleotide
[3] = designed as: OFF switch for theophylline, no ligand
[4] = ligand present: theophylline, designed as: OFF switch for theophylline
[5] = designed as: ON switch for flavin mononucleotide, no ligand
[6] = ligand present: flavin mononucleotide, designed as: ON switch for flavin mononucleotide
[7] = designed as: ON switch for theophylline, no ligand
[8] = ligand present: theophylline, designed as: ON switch for theophylline
[9] = designed as: OFF switch for tryptophan, no ligand
[10] = ligand present: tryptophan, designed as: OFF switch for tryptophan

Sequence | apparent Kd [1] [nM] | apparent Kd [2] [nM] | other results
UCGACAUCAGGAUAUACGAUGGAGUAGUUACGAGUAUCACGACAUGAGGAUCACCCAUGUAGAAGGGAUCGUCC | 21.4 | 17.7 | –
CCUCAACAUGAGGAUCACCCAUGUCAGGAUAUCUAGGAGACAUCACAUGCGUCCGAUGAGAGAAGGGACACAGU | 25.1 | 27.5 | –
GAGCGCAGUUUACAACAUACUAACACAGAUACCAGAAAUUUUAUGUUCCCUUGGCAGCUGACAACAUGAGGAUCACCCAUGUGCU | – | – | apparent Kd [3]: 17.1 nM; apparent Kd [4]: 17.7 nM
CAAGGGAAUACAGGAUAUUGCUGGAGUUGGGCGAGACAUGAGGAUCACCCAUGUUAUGCUAUAGUCAAGAAGGGUAUCUCGAGG | 18.5 | 13 | –
AUGAAAAGUACAGGAUAUAUAUAAACACAAAACGGACAUGAGGAUCACCCAUGUUGACGUUGUCAAUAGAAGGGUACCAACACA | – | – | apparent Kd [5]: 26.1 nM; apparent Kd [6]: 10.7 nM
CCGCGACAUGAGGAUCACCCAUGUGAUUUGACCUCCGGCACGAGAAGGUUCCGACCAAACGGCCGAAAGGAUAUCGUCCCAGAG | – | – | apparent Kd [5]: 64.1 nM; apparent Kd [6]: 38.6 nM
UAAGAAGUCCAGAAGGUAGCCCUACCGUACAGCUAAGGAUAUGGCUCACCGGUUUCAACAUGAGGAUCACCCAUGUCCUCCCGG | – | – | apparent Kd [5]: 55.9 nM; apparent Kd [6]: 36.3 nM
GGGUUACUCUAUGAUACCAGUUCCAUGCCGAAACCUGUGUACAUGAGGAUCACCCAUGUGAACCCUUGGCAGCAUUAAUCAACUG | – | – | apparent Kd [3]: 97.5 nM; apparent Kd [4]: 258 nM
CUUUGUGGCCAAGGAUAUCCUGGCACAGUACAUGAGGAUCACCCAUGUCGAAGACAUGGUCGUACGGAGAAGGUGGGCACCCUC | – | – | apparent Kd [5]: 511 nM
UCACAUGAGGAUCACCCAUGUAAAUCACACGACGGUGCUGUCAAGGAUAUGUUACGCUCAGGGCUACAGAAGGUGAUGGUCAAG | – | – | apparent Kd [5]: 52.7 nM; apparent Kd [6]: 25.2 nM
GACCAUCACCAGAAGGUCCUCCACCAGCGAGAUCCGACAUGAGGAUCACCCAUGUACUGUGGAUGGAAGGAUAUGGAAGGCUCU | 46.9 | 116 | –
UAGCGACAUGAGGAUCACCCAUGUCCCGGCUACUAAGGAUAUGCAGUGAUUGAAAGGAAGGCAGAAGGUAGUGCAG | – | – | apparent Kd [5]: 25.3 nM; apparent Kd [6]: 12.7 nM
UUAGCACAUGAGGAUCACCCAUGUCUCGAUACCAGAUAAGUUCCGAUCCCUUGGCAGCGACAAGCUUGCAAACUGCGACUAUUCU | – | – | apparent Kd [7]: 24.7 nM; apparent Kd [8]: 25 nM
GGAAAACCUCGAGGAUAUAGCACAUGAGGAUCACCCAUGUACCAUAAGUGUUGACAAAAGAGAGACUAGAAGGCGAAUCAAACC | – | – | apparent Kd [5]: 13.1 nM; apparent Kd [6]: 11.6 nM
GUACCUCAAGGAUAUGCCCGAUCUUACAUGAGGAUCACCCAUGUUGGCUCAGGGCUUAGGGCAGAAGGUGAGAAGU | 6.38 | 7.52 | –
CCUGGACAUGAGGAUCACCCAUGUGAGGAUACCAGAUAUCCUGAUAUCCCUUGGCAGCCUCAUUACUUCGCAUUACCGAAACUUC | – | – | apparent Kd [7]: 103 nM; apparent Kd [8]: 249 nM
UUCUUUGACGAGAAGGUCUCAACAUGAGGAUCACCCAUGUGAAUUAAUGGAACCAGGCCUGUUUAGAAGGAUAUCGCGGGAGUU | 10.9 | 13.8 | –
UGAGAAGUAGGAUAUAAGUACACCUACAUGAGGAUCACCCAUGUACCUAACGUAGCCGAUUUAGAAGGACUGUCAA | 58.7 | 35.5 | –
UAGUAACAUGAGGAUCACCCAUGUGAGGAUAUCUGGCUAGGCUAAAGCAGAGAAACCAAGAGAAGGCACGGGAU | 19.4 | 20.8 | –
CAUACAUAACAUGAGGAUCACCCAUGUGACUCACUCUGAAAGCAGGAUAUAUUCGGUAAGCUACGAUAGAAGGGCUAUGCGUAA | 42.2 | 31.3 | –
UAGCGACAUGAGGAUCACCCAUGUGAGGAUAUGAAGUCUAUAACACAAGCUAAUGAAGACAGAAGGCACAUGAG | 66.8 | 59.3 | –
CUAUGGGAUAAGGAUAUAAUAAUUGAGAAGGAGUUAGAAGGUAUAACAUGAGGAUCACCCAUGUGAGGGCCCUA | 9.22 | 9.07 | –
GUAAACGCCACAGGAUAUUGGCAGAAUAAGGAGCAAGAAGGGUGGGAUAGAAUCACGUGAACAUGAGGAUCACCCAUGUGUGGA | – | – | apparent Kd [5]: 55.3 nM; apparent Kd [6]: 38 nM
GAAAUACAUGAGGAUCACCCAUGUCAGGAUAUCGGUGAGAAAGAGCAUCUCUGCGGCCCGAGAAGGGACACAGG | 64.5 | 51.8 | –

Sequence | apparent Kd [1] [nM] | apparent Kd [2] [nM] | other results
GUCGCAUGAGGAUAUACAUGAGGAUCACCCAUGUAUCUACGCAUGGGAAGACACCAAUGUAGAAGGCAUCUCAA | 64.2 | 21.5 | –
UAUCGGGCAGGAUAUACAUGCGAUUACACUCUUCGGAAAGUACAUGAGGAUCACCCAUGUAGAAGGGCCAAGUG | 10.4 | 11 | –
CUGCCACGAACGGCCGCCACUUACAUGAGGAUCACCCAUGUGCCUGCGCACAAAGAAUGUCAAGAAAGGACCGGGUUCAAAUAGU | – | – | apparent Kd [9]: 61.3 nM; apparent Kd [10]: 66.8 nM
AUGUCACAUGAGGAUCACCCAUGUAUGGAUACCAGUUUAGUGAAUAACCCUUGGCAGCCAAGGAUGCGACAGAAAUCCGGAAAAC | – | – | apparent Kd [7]: 21.3 nM; apparent Kd [8]: 21.1 nM
CGACAUAACCGAGGAUAUCGCUGACGUAAGCACAUGAGGAUCACCCAUGUGAGUGAGAGUGAGUACGAGAAGGCGGAAUUAAGG | – | – | apparent Kd [5]: 53.3 nM; apparent Kd [6]: 16.5 nM
GGAAUCGGAUUAGAGGAUAUCGAUCUGUUAACAUGAGGAUCACCCAUGUGGACGCUUCAUUCGAACGAGAAGGCUAGAUGGACACC | – | – | apparent Kd [5]: 23.8 nM; apparent Kd [6]: 16.8 nM
GGUCCAAUAGGAUAUACAUGAGGAUCACCCAUGUAAUGGAAGCUCGGGUUUUGGUACUGUAGAAGGAUUGGGAC | 25.8 | 40.9 | –
ACUUACGGAAAGAAGGAGGGACAGUCACGGCGGGCGGACCACAUGAGGAUCACCCAUGUGCGAGCCUAGGAUAUUUAGGGUAGC | 7.19 | 7.23 | –
GUAAAACUGUAAGGAUAUGAUGAACUUUAACCCUCAGAAGGAACACCACAUGAGGAUCACCCAUGUUAGGAAAGCAACUUGUUG | – | – | apparent Kd [5]: 14.1 nM; apparent Kd [6]: 13.8 nM
UCCCUACCGUCGGCCGCCACUGGGUCAUACAGUUCGUAACUACAUGAGGAUCACCCAUGUGCAGCCAGGACCGGGACGCGCCUUG | – | – | apparent Kd (designed as: ON switch for tryptophan, no ligand): 177 nM; apparent Kd (ligand present: tryptophan, designed as: ON switch for tryptophan): 106 nM
ACACCUCACGGAAUACAUGAGGAUCACCCAUGUUGGGAAGGAAGAAGGUUCCGUGUUGAUUGCUGAAAGGAUAUUCGUGACCCG | 190 | 153 | –
UGAGAACAUGUCUUUAAGUUUACCUCUGAUACCAGAUUGAAAGGCAUCCCUUGGCAGCAGCAUACAUGAGGAUCACCCAUGUCCU | – | – | apparent Kd [3]: 111 nM; apparent Kd [4]: 138 nM
ACAUCCACCAAGAAGGCUGGUGCGGCACUUAAGUCGUUCACAUGAGGAUCACCCAUGUCGUAUACAGAGGAUAUUGAGGUUUUC | 39.1 | 38.7 | –
CUCUACAUGAGGAUCACCCAUGUAUUAAUACAACUGGGUGCUAGAAGGUGCACUUAAGAAUAGGGCAAGGAUAUAGACCGUUCA | 158 | 77.4 | –
CGCCCGAAAGGAUAUACAUGAGGAUCACCCAUGUUUCUAGCAAAAUGACCCUCAAUUCGUAGAAGGUUCCGAGU | 32.6 | 36.1 | –
AUAGAACAUGAGGAUCACCCAUGUAGAAAAUCAGCAGGAUAUGUGAUCACUCCGUAAUUGACAGAAGGGCUAACAA | – | – | apparent Kd [5]: 68.2 nM; apparent Kd [6]: 28.8 nM
UAAGUUUUAGAGAAGGCCUGGAAUUGCUGUGCAGGAGGAUAUCUGGGACAUGAGGAUCACCCAUGUAGCCGCUAAGCGUAAGGG | 46.6 | 83.1 | –
GGAUUGAUAGGAUAUACAUAGAUGUAGGAGCCUUCACUCCCACAUGAGGAUCACCCAUGUAGAAGGAUCAGUAA | 12.1 | 23.6 | –
GUGAUGCCUUACACAUGAGGAUCACCCAUGUGGUGUAAGCGUAGAAGGUGAAUAUAUUCCAUAGUCAAGGAUAUACGAACAAUC | 12.2 | 11.5 | –
UGGGUUACCUCAGGAUAUCGCCUUGUACAUGAGGAUCACCCAUGUAGUAUCGGCCGUGUGUGCAUCGAGAAGGGAGUAACCUUC | 75.2 | 53.5 | –
UGUACCUGUAUCUGGUCCAUAGUAUAACCUCGAGGACCGGUACGGCCGCCACUCGUCGGACCACAUGAGGAUCACCCAUGUACCG | – | – | apparent Kd [9]: 11.6 nM; apparent Kd [10]: 12.7 nM
AAAUGAGCGCAUCCCUAACAUGAGGAUCACCCAUGUGCUACAGAGGAUAUCGUCACCAUAUCUCACGAGAAGGCUGGUAUAUUG | 9.25 | 11.4 | –
UCGAUGGUACCCGAUACCAGCAAUACAUCACAGACCUGAUACAUGAGGAUCACCCAUGUGUGCCCUUGGCAGCGGGUCCUGAAAA | – | – | apparent Kd [3]: 17.8 nM; apparent Kd [4]: 38.1 nM
